Experimental data: ChEMBL document CHEMBL3217724, “Synthesis and evaluation of a series of benzothiophene acrylonitrile analogs as anticancer agents” (Medchemcomm, 2013)
Calls of active or inactive are those of the source. The calls are words filed in the database; no cut-off is given here.

Legend:
[1] = system: Malme-3M; assay: Growth inhibition of human MALME-3M cells; format: functional
Outline: (§1)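 NCI 60-human-cancer-cell-line panel, five-dose screen after a preliminary screen. GI50 is the molar concentration giving 50% growth inhibition.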

[2] = Growth inhibition of human RXF393 cells; format: functional; details: RXF 393; outline: as §1
[3] = system: NCI-H23; assay: Growth inhibition of human NCI-H23 cells; format: functional; outline: as §1
[4] = system: T47D; assay: Growth inhibition of human T47D cells; format: functional
Outline: (§2)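 NCI 60-cell-line panel, five-dose screen; GI50 is the molar concentration giving 50% growth inhibition.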

[5] = system: LLC-PK1; assay: Resistance factor, ratio of GI50 for pig LLC-PK1 cells expressing MDR1 to GI50 for pig LLC-PK1 cells; set-up: species or system Sus scrofa
Outline: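 Porcine epithelial L-MDR1 (P-gp expressing) cells and their non-expressing parent line were exposed to compound for 72 h. Viability was read with AlamarBlue dye and GI50 derived. P-gp expression was verified by Western blot with β-actin as loading control. The resistance ratio compares GI50 in MDR1 versus parent cells.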

[6] = target: Tubulin (Homo sapiens) (UniProt P68371+Q9H4B7+P0DPH7+P68366+Q13509+Q71U36+P04350+Q3ZCM7+P07437+P68363+Q9BQE3+Q6PEY2+Q13885+Q9BVA1+Q9BUF5); assay: Inhibition of tubulin polymerization (unknown origin) after 1 hr; format: protein-complex assay
Outline: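 Purified tubulin was allowed to polymerize for 1 h with increasing concentrations of compound. Docetaxel and vinblastine were the stabilizing and destabilizing references.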

[7] = Growth inhibition of human UO31 cells; format: functional; details: UO-31; outline: as §2
[8] = system: TK-10; assay: Growth inhibition of human TK10 cells; format: functional; outline: as §2
[9] = target: Tubulin beta (Homo sapiens) (UniProt P68371+Q9H4B7+Q13509+P04350+Q3ZCM7+P07437+Q13885+Q9BVA1+Q9BUF5+A6NNZ2); assay: Inhibition of tubulin beta in human PC3 cells assessed as chromosomal overduplication at 100 nM after 24 hrs by DAPI-staining based immunofluorescence assay; format: cell-based; details: PC-3
Outline: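 PC3 cells were treated 24 h at 100 nM, with docetaxel 100 nM for comparison. Tubulin immunofluorescence with DAPI nuclear counterstain was used to score chromosome overduplication and multiple spindle poles.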

[10] = Growth inhibition of human LOXIMVI cells; format: functional; details: LOX IMVI; outline: as §1
[11] = system: MDA-MB-435; assay: Growth inhibition of human MDA-MB-435 cells; format: functional; outline: as §1
[12] = Growth inhibition of human OVCAR8 cells; format: functional; details: OVCAR-8; outline: as §1
[13] = Growth inhibition of human OVCAR4 cells; format: functional; details: OVCAR-4; outline: as §1
[14] = system: NCI-H322M; assay: Growth inhibition of human NCI-H322M cells; format: functional; outline: as §1
[15] = system: SK-MEL-2; assay: Growth inhibition of human SK-MEL-2 cells; format: functional; outline: as §1
[16] = Growth inhibition of human OVCAR5 cells; format: functional; details: OVCAR-5; outline: as §1
[17] = system: A549; assay: Growth inhibition of human A549 cells; format: functional; outline: as §1
[18] = Growth inhibition of pig LLC-PK1 cells by Alamar Blue assay; format: cell-based, Sus scrofa
Outline: (§3)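 Cell viability was read with AlamarBlue dye in 96-well format and GI50 values derived, to assess P-gp effects. Cells were P-gp-expressing NCI/ADR-Res ovarian cancer cells and L-MDR1 porcine epithelial cells, each with its non-expressing parent line. P-gp expression was confirmed by Western blot with β-actin as loading control. Resistance is the GI50 in the P-gp line over the GI50 in the parent line.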

[19] = system: NCI-H522; assay: Growth inhibition of human NCI-H522 cells; format: functional; outline: as §1
[20] = Growth inhibition of human OVCAR3 cells; format: functional; details: OVCAR-3; outline: as §1
[21] = system: PC-3; assay: Growth inhibition of human PC3 cells; format: functional; outline: as §1
[22] = system: SR; assay: Growth inhibition of human SR cells; format: functional; outline: as §2
[23] = Growth inhibition of human MOLT4 cells; format: functional; details: MOLT-4; outline: as §1
[24] = system: SNB-75; assay: Growth inhibition of human SNB75 cells; format: functional; outline: as §2
[25] = Growth inhibition of P-gp expressing human NCI-ADR-RES cells by Alamar Blue assay; format: functional
Outline: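 72-h cytotoxicity in 96-well plates with AlamarBlue viability dye, giving GI50. Line 1 uses docetaxel-resistant PC3 prostate cells (PC3-DR), and line 2 uses NCI/ADR-Res ovarian cells. P-gp expression in both was confirmed by Western blot, with β-actin as the loading control.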

[26] = system: HL-60(TB); assay: Growth inhibition of human HL-60(TB) cells; format: functional; outline: as §1
[27] = system: DU-145; assay: Growth inhibition of human DU145 cells; format: functional; outline: as §1
[28] = system: K562; assay: Growth inhibition of human K562 cells; format: functional; outline: as §1
[29] = system: PC-3; assay: cells; details: Homo sapiens, PC-3, 72 h
[30] = Growth inhibition of human HOP92 cells; format: functional; details: HOP-92; outline: as §1
[31] = Growth inhibition of human SF295 cells; format: functional; details: SF-295; outline: as §1
[32] = Growth inhibition of human NCI-ADR-RES cells; format: functional; outline: as §1
[33] = system: SW-620; assay: Growth inhibition of human SW620 cells; format: functional; outline: as §2
[34] = Growth inhibition of human OVCAR8 cells by Alamar Blue assay; format: functional; details: OVCAR-8; outline: as §3

Molecule COc1cc(/C(C#N)=C/c2cc3ccccc3s2)cc(OC)c1OC has a GI50 [1] of 23.3 nM, a GI50 [2] of 24.9 nM and a GI50 [3] of 52.3 nM. For the same molecule, the GI50 [4] was over 100 nM, the RatioGI50 [5] was 1.2 and the inhibition [6] was “Dose-dependent effect”. The GI50 [7] was 52.4 nM, the GI50 [8] was 36.3 nM and the inhibition [9] was “Active”. It also gave a GI50 [10] of 48.7 nM, a GI50 [11] of 23.5 nM and a GI50 [12] of 23.5 nM. The GI50 [13] was over 100 nM, the GI50 [14] was 51.7 nM and the GI50 [15] was 41.6 nM. It also gave a GI50 [16] of 61.5 nM, a GI50 [17] of 41.2 nM and a GI50 [18] of 9.7 nM. For the same molecule, the GI50 [19] was 29.7 nM, the GI50 [20] was 23 nM and the GI50 [21] was 45 nM. It also gave a GI50 [22] of 46.6 nM, a GI50 [23] of 39.7 nM and a GI50 [24] of 41.5 nM. It also gave a GI50 [25] of 3.2 nM, a GI50 [26] of 24.4 nM and a GI50 [27] of 21.1 nM. It also gave a GI50 [28] of 30.4 nM, a GI50 [29] of 7.6 nM and a GI50 [30] of 17.9 nM. The GI50 [31] was 33.7 nM, the GI50 [32] was 27.5 nM and the GI50 [33] was 40.8 nM. For the same molecule, the GI50 [34] was 5.2 nM.
